# Shown are actives, neighbours in structure and some others; about 1.8% of the full set was active somewhere.
# Tn6 DDE FP: inhibitors of Tn6 peptide binding to fibrin DD(E), primary screen, biochemical, fluorescence polarization, human fibrin, Tn6 probe; inhibition, % at 8.3 µM; Fibrinogen beta chain (Homo sapiens), P02675; Fibrin DD(E) TRITC-Tn6 fluorescence polarization displacement; 370,000 tested, 0.21% active; AID 720509, 2013;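 active = inhibition above a per-campaign cutoff: mean of compounds within control limits plus 3 SD, cut at about 15% in these data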;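 note: 0% = median of all compound wells on the plate and 100% = blocking peptide control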
# Target sequence (P02675 whole entry, looked up): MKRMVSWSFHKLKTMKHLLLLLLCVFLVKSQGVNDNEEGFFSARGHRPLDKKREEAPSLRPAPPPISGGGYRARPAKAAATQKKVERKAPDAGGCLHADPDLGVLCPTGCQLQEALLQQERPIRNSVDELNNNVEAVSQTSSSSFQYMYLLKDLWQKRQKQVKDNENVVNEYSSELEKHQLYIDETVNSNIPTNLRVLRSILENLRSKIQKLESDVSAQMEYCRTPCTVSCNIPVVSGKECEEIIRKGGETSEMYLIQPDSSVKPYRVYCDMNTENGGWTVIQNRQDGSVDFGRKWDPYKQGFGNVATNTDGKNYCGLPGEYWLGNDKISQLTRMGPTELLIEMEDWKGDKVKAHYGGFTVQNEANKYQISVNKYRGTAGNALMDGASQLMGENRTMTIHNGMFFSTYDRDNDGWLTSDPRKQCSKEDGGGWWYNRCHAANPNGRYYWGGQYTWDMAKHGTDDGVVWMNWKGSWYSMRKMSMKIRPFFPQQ
# HTRA1 inhibitor: HTRA1 serine protease inhibitors, primary screen, biochemical, fluorescence polarization, HTS | AID 504803, 2011 | Q92743 | recombinant HTRA1, FP-rhodamine activity-based probe | inhibition, % at 5.96 µM | 340,000 tested, 0.5% active; in the data active = inhibition above about 36%;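 note: 0% = enzyme with DMSO and 100% = wells lacking enzyme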
# ABHD4 inh: ABHD4 inhibitors, primary screen, biochemical, fluorescence polarization, mouse; (Lyso)-N-acylphosphatidylethanolamine lipase (Mus musculus), Q8VD66; purified mABHD4, FP-Rh probe fluorescence polarization; inhibition, % at 8.92 µM; 370,000 tested, 0.54% active; AID 720543, 2013;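 active = inhibition exceeding the mean over every tested compound plus 3 SD, cut at about 30% in these data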;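 note: 0% = plate median of compound wells and 100% = S159A mutant with DMSO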
#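 Assay system: mouse ABHD4 enzyme, wild type / Also added: fluorescent activity-based probe FP-Rh / Doses: single nominal dose of 8.92 µM, 0.89% DMSO final / Timing: 45 min compound pre-incubation plus 60 min probe step, 25 °C / Signal: FP readout, ex 525 nm / em 598 nm / Control set: S159A mutant/DMSO as 100%, compound-well median as 0%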
# SIAE primary: human SIAE inhibitors, primary screen, biochemical, fluorescence polarization, FP-Rh probe, 1536-well HTS | SIAE FP-Rh probe binding | inhibition, % at 9.66 µM | 370,000 tested, 0.69% active | AID 1053197, 2014;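 active = inhibition above a cutoff: mean of compounds within the control limits plus 3 SD of those, cut at about 17% in these data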;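 note: 0% = plate median of compound wells and 100% = probe without SIAE protein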
# Tn7 DDE FP: inhibitors of Tn7 peptide binding to fibrin DD(E), primary screen, biochemical, fluorescence polarization, human fibrin, Tn7 probe; AID 720508, 2013; inhibition, % at 8.3 µM; FP displacement of FITC-Tn7 peptide from fibrin DD(E); 0% = median of compound wells per plate; 370,000 tested, 0.13% active;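 active = inhibition above the mean of compounds falling within the control limits plus 3 SD of them, cut at about 14% in these data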;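 note: 0% = plate median of compound wells and 100% = 10 µM Aha-Tn7 peptide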
#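 Measure: % inhibition scaled between sample-field median and high-control FP; Test system: human fibrin DD(E); Quantity: 2 µM final DD(E) protein; Doses: one dose, 8.3 µM nominal; Schedule: compound with protein 10 min, then 3 h after probe, room temperature; Detection: fluorescence polarization; Medium: Tris buffer with calcium and detergent, pH 7.8.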
# TCR CD3 inh: inhibitors of human TCR-CD3 interaction, primary screen, biochemical, fluorescence, TAMRA-labeled TCR probe; T-cell receptor (TCR); inhibition, % at 9.4 µM; 360,000 tested, 0.37% active; in the data active = inhibition above about 19%;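 note: recombinant mutant TCR 2C K166C tagged with TAMRA read by polarization; 0% = receptor in buffer alone and 100% = receptor with positive control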
# HTRA1 inh conf: HTRA1 protease inhibitors, retest, confirmation, biochemical, fluorescence polarization. shares compounds with HTRA1 inhibitor. recombinant HTRA1, FP-rhodamine activity-based probe. inhibition, % at 5.96 µM. 1,600 tested, 66% active;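 active = mean inhibition over three repeats above a set limit taken from the earlier primary screen, cut at about 37% in these data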;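 note: 0% = HTRA1 with DMSO and 100% = wells lacking HTRA1; inhibitors block probe binding so polarization drops and inhibition rises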
# Active calls of the source: *; . = no result given.
SMILES,Tn6 DDE FP,HTRA1 inhibitor,ABHD4 inh,SIAE primary,Tn7 DDE FP,TCR CD3 inh,HTRA1 inh conf
CC(C)C(=O)OCC(=O)Nc1ccc(N=Nc2ccccc2)cc1,4,39*,1,2,2,-1,49*
CCN(CC)c1ccc(N=Cc2ccccc2[N+](=O)[O-])cc1,7,53*,47*,12,0,13,146*
COc1cccc(NS(=O)(=O)c2ccc3c(c2)C2C=CCC2C(c2ccc(C(=O)O)cc2)N3)c1 (stereo not drawn),-8,49*,28,10,-1,13,15
c1ccc(CN2CCC(=NNc3nc4ccccc4[nH]3)CC2)cc1,-7,37*,26,6,-5,0,15
CCOCCCNc1ncnc2c1[nH]c1ccccc12,-4,2,6,1,1,4,.
O=[N+]([O-])c1ccc(Sc2cccc[n+]2[O-])c2nonc12,-2,81*,26,-5,-8,4,101*
CCOC(=O)[C@]12CCCCC/C=C\1N(CCc1ccc(Cl)cc1)C(=O)[C@H]2CC(=O)NCc1ccccc1,-5,.,-11,1,2,.,.
CCC(=O)Nc1ccc(NCc2cccs2)cc1,1,8,9,0,4,4,.
COc1ccc(Cc2c(-c3ccccc3)nc3ccc(Br)cn23)c(C)c1,-3,.,0,-3,3,-5,.
Cc1ccc(-n2c(C)cc(-c3csc(N)n3)c2C)cc1,-1,52*,18,9,0,-2,50*
O=C(CN1CCN(S(=O)(=O)c2ccc(Br)cc2)CC1)c1ccc(O)c(O)c1,-4,37*,18,8,7,9,39*
Cn1nccc1C(=O)N/N=C/c1c(O)ccc2ccccc12,-21,55*,5,12,2,13,54*
CCN1c2ccccc2N(C)C1(C)c1ccccc1 (stereo not drawn),.,42*,.,.,.,.,8
CC(=O)c1ccc(NC(=O)CC2Nc3cccc4cccc(c34)NC2=O)cc1 (stereo not drawn),4,57*,22,9,2,9,10
Brc1cc2c(cc1CN1CCc3ccccc3C1)OCO2,-10,-7,-2,6,-9,5,.
O=C(NC(C(=O)N/N=C/c1c2ccccc2cc2ccccc12)c1n[nH]c(=O)c2ccccc12)c1ccccc1 (stereo not drawn),-1,40*,-16,-32,8,6,-72
COc1ccc(C)cc1Nc1nc(-c2c[nH]c3ccccc23)cs1,2,43*,5,8,-8,-1,12
O=c1c(-c2ccc(O)cc2)coc2cc(O)ccc12,1,-4,13,3,-2,-3,.
CCn1c(CSc2nnc3ccccn23)nc2cc(C(=O)O)ccc21,20*,37*,40*,54*,-3,67*,79*
Cc1cccc2sc(NNC(=O)c3ccc(S(=O)(=O)N4CC(C)CC(C)C4)cc3)nc12 (stereo not drawn),2,60*,-2,7,3,1,41*
CCCCCCc1c[nH]c2ccc(O)c(-c3ccccc3)c12,1,.,27,9,-4,.,.
O=C(O)c1ccccc1NC(c1ccccc1)c1ccc2cccnc2c1O (stereo not drawn),8,49*,20,3,-2,3,68*
CC(NC(=O)Nc1ccccc1Cl)c1ccc2c(c1)OCO2 (stereo not drawn),-1,-4,-4,-8,4,-1,.
COc1ccc(-c2ccc(CN3C(C(C)C)C(=O)N(Cc4cn(CC5CCCCC5)nn4)CCS3(=O)=O)cc2)cc1OC (stereo not drawn),-14,-47,-8,-3,-4,-5,.
CC(=O)Nc1ccc(NC(=O)CC2Nc3cccc4cccc(c34)NC2=O)cc1 (stereo not drawn),-2,13,20,7,4,4,.
SMILES,Tn6 DDE FP,HTRA1 inhibitor,ABHD4 inh,SIAE primary,Tn7 DDE FP,TCR CD3 inh,HTRA1 inh conf
CCC(=O)NC(c1ccc(C)cc1)c1ccc2cccnc2c1O (stereo not drawn),-3,64*,16,16,-4,-3,76*
Nn1c(-c2cccc(O)c2)nnc1-c1cccc(O)c1,-3,4,8,3,5,9,.
Cc1ccc(C)c(S(=O)(=O)N2CCN(C(=O)CCCc3c[nH]c4ccccc34)CC2)c1,2,-15,-2,8,1,5,.
CCCc1cc(=O)oc2cc(C)cc(OCC(=O)Nc3ccc(CN4CCOCC4)cc3)c12,-2,-17,-13,-9,1,3,.
O=C1CCCC2=C1C(c1ccc(Cl)cc1)C1C(=O)c3ccccc3C1=N2 (stereo not drawn),-10,38*,29,-3,-7,5,31
C[C@@H](c1ccccc1)N1C[C@@H](COCc2ccccc2)Oc2cc(N3CC[C@H](N(C)C)C3)ccc2S1(=O)=O,-7,.,12,5,0,2,.
O/C=c1\ccc2cccc3nc(C(F)(F)F)nc1c23,-5,43*,28,17,-5,2,99*
COc1ccc(N=Nc2ccc(O)c3ncccc23)cc1,-5,44*,14,8,2,-1,63*
Cc1ccc(-c2nn(-c3ccccc3)cc2C(=O)N2CCOCC2)cc1,-1,36*,-1,5,-4,7,-5
Cc1cccc[n+]1C1C(c2ccccc2)C(C#N)=C(C(=C=[N-])C#N)NC1(O)C1CC1 (stereo not drawn),.,67*,.,.,.,.,49*
CC(C)c1ccc(S(=O)(=O)N2CCC(C(=O)N3CCN(c4cccc(Cl)c4)CC3)CC2)cc1,-2,7,-3,-2,5,-8,.
CCCCC(=O)Nc1ccc(NC(=S)NC(=O)CC)cc1OC,-3,2,1,-5,-4,1,.
Cc1cc(Cl)ccc1OCCCC(=O)NNC(=O)c1ccccc1O,1,39*,1,-1,0,19,52*
COc1ccc(/C=N/Nc2nc(-c3cccc(S(=O)(=O)N4CCCC4)c3)cs2)cc1OC,0,-2,8,1,-4,-2,.
CCCC(=O)NC(c1ccc(C(C)C)cc1)c1ccc2cccnc2c1O (stereo not drawn),-9,52*,12,10,-3,-3,54*
Cc1ccc(S(=O)(=O)Nc2ccc3oc(=O)sc3c2)c(C)c1,-15,37*,-20,-14,10,-1,1

# Screening results deposited in PubChem BioAssay by The Scripps Research Institute Molecular Screening Center.
